Test results published in ChEMBL document CHEMBL1770120 (Eur J Med Chem, 2011).

Legend:
Liver microsomes [1] = assay: (§1) Metabolic stability in human liver microsomes assessed as unchanged remaining compound after 60 mins; type: ADME, Microsome; settings: microsomes, 1 h
How it was run: (§2)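 Test compound at 5 µmol/L with pooled human liver microsomes (0.5 mg/mL) and 1 mM NADPH in 0.1 M potassium phosphate buffer, pH 7.4, at 37 °C. Reactions stopped with acetonitrile at 0, 5, 10, 15, 30 and 60 min. Samples extracted with n-hexane:dichloromethane:isopropanol and spun to remove protein. Remaining parent measured by HPLC-MS (ESI positive).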

[2] = Mean residence time in Sprague-Dawley rat at 5 mg/kg, iv by LC-MS/MS analysis; type: ADME, organism-based; set-up: dose 5 mg/kg, route intravenous; settings: in vivo
How it was run: (§3)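 Male Sprague-Dawley rats (200–220 g), five per group, fasted from the evening before dosing until 2 h post-dose. Single i.v. dose of 5 mg/kg in cremophor:ethanol (1:1) diluted with sterile 0.154 M NaCl, given at 10 ml/kg. Plasma sampled 5–1440 min. Plasma kept at -20 °C and assayed by LC-MS-MS after liquid–liquid extraction. Parameters from mean plasma concentrations by non-compartmental analysis.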

[3] = Cytotoxicity against human HL60-0607-2 cells after 72 hrs by SRB assay; type: functional, cell-based
How it was run: (§4)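 Cells grown in RPMI 1640 with 10% FBS at 37 °C under 5% CO2 and seeded at 0.4–1.0 × 10^4 cells/well. Compounds added after 24 h from DMSO stock, at least five concentrations, final DMSO ≤0.1%. Exposure 72 h. Growth read by SRB staining at OD 520 nm. Three experiments, each in quadruplicate. IC50 taken from survival (%) versus concentration curves.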

[4] = Cytotoxicity against multidrug-resistant human KBR-0602 cells after 72 hrs by SRB assay; type: functional, cell-based; settings: KBR-0602, 72 h; how it was run: as §4
[5] = Half life in Sprague-Dawley rat plasma at 5 mg/kg, iv by LC-MS/MS analysis; type: ADME, organism-based; set-up: dose 5 mg/kg, route intravenous; how it was run: as §3
[6] = Cytotoxicity against multidrug-resistant human HL60OR-0604-2 cells after 72 hrs by SRB assay; type: functional, cell-based; how it was run: as §4
[7] = AUC (0 to t) in Sprague-Dawley rat at 5 mg/kg, iv by LC-MS/MS analysis; type: ADME, organism-based; set-up: dose 5 mg/kg, route intravenous; settings: plasma; how it was run: as §3
[8] = Cytotoxicity against human KB-0528 cells after 72 hrs by SRB assay; type: functional, cell-based; settings: KB-0528, 72 h; how it was run: as §4
[9] = Cytotoxicity against multidrug-resistant human KBR-0530 cells after 72 hrs by SRB assay; type: functional, cell-based; settings: KBR-0530, 72 h; how it was run: as §4
[10] = Apparent volume of distribution in Sprague-Dawley rat at 5 mg/kg, iv by LC-MS/MS analysis; type: ADME, organism-based; set-up: dose 5 mg/kg, route intravenous; settings: in vivo, read-out: Vz; how it was run: as §3
[11] = Intrinsic clearance in human liver microsomes; type: ADME, Microsome; how it was run: as §2
[12] = AUC (0 to infinity) in Sprague-Dawley rat at 5 mg/kg, iv by LC-MS/MS analysis; type: ADME, organism-based; set-up: time infinity, dose 5 mg/kg, route intravenous; settings: plasma; how it was run: as §3
[13] = Total plasma clearance in Sprague-Dawley rat at 5 mg/kg, iv by LC-MS/MS analysis; type: ADME, organism-based; set-up: dose 5 mg/kg, route intravenous; how it was run: as §3
Liver microsomes [14] = assay: (§5) Half life in human liver microsomes; type: ADME, Microsome; settings: microsomes; how it was run: as §2
[15] = as §1; type: ADME, Microsome; settings: liver microsomes, read-out: Stability; how it was run: as §2
[16] = Ratio of compound IC50 to docetaxel IC50 for human HL60OR-0604-2 cells; type: functional
[17] = Ratio of compound IC50 to docetaxel IC50 for human HL60-0607-2 cells; type: functional
[18] = as §5; type: ADME, Microsome; settings: liver microsomes; how it was run: as §2

Structure (SMILES) | Stability (Liver microsomes [1]) [%] | MRT [2] [h] | IC50 [3] [nM] | IC50 [4] [nM] | half-life [5] [h] | IC50 [6] [nM] | AUC(0-t) [7] [ng·h/mL] | IC50 [8] [nM] | IC50 [9] [nM] | Vd [10] [L/kg] | CLint scaled [11] [mL/min/kg] | AUC(0-inf) [12] [ng·h/mL] | clearance [13] [mL/min/kg] | t1/2 (Liver microsomes [14]) [h] | remaining at 1 h [15] [%] | Ratio IC50 [16] | Ratio IC50 [17] | half-life [18] [h]
CC(=O)O[C@@]12CO[C@@H]1C[C@H](O)[C@@]1(C)C(=O)[C@H](O)C3=C(C)[C@@H](OC(=O)[C@H](O)[C@@H](NC(=O)OC(C)(C)CF)c4ccc(F)cc4)C[C@@](O)([C@@H](OC(=O)c4ccccc4)[C@H]21)C3(C)C | 53.8 | 2.13 | 0.14 | 0.195 | 5.06 | 0.51 | 1640 | 0.915 | 0.232 | 22 | 8.62 | 1660 | 50.3 | 2.407 |  |  |  | 
CC(=O)O[C@@]12CO[C@@H]1C[C@H](O)[C@@]1(C)C(=O)[C@H](O)C3=C(C)[C@@H](OC(=O)[C@H](O)[C@@H](NC(=O)OC(C)(C)C(F)F)c4ccc(F)cc4)C[C@@](O)([C@@H](OC(=O)c4ccccc4)[C@H]21)C3(C)C | 72.4 | 4.28 | 0.0168 | 0.885 | 13.4 | 2.08 | 3150 | 0.397 | 0.321 | 27.4 | 3.41 | 3360 | 25.2 | 6.08 |  |  |  | 
CC(=O)O[C@@]12CO[C@@H]1C[C@H](O)[C@@]1(C)C(=O)[C@H](O)C3=C(C)[C@@H](OC(=O)[C@H](O)[C@@H](NC(=O)OC(C)(C)C(F)(F)F)c4ccc(F)cc4)C[C@@](O)([C@@H](OC(=O)c4ccccc4)[C@H]21)C3(C)C |  | 2.78 | 0.000358 | 0.432 | 8.5 | 0.0155 | 3870 | 0.0259 | 0.332 | 15.8 | 0.36 | 3980 | 21.3 |  | 88.5 | 10 | 20 | 57.8
CC(=O)O[C@@]12CO[C@@H]1C[C@H](O)[C@@]1(C)C(=O)[C@H](O)C3=C(C)[C@@H](OC(=O)[C@H](O)[C@@H](NC(=O)OC(C)(C)CF)c4ccccc4)C[C@@](O)([C@@H](OC(=O)c4ccccc4)[C@H]21)C3(C)C |  | 5.62 | 0.156 | 0.792 | 12.2 | 0.958 | 914 | 0.506 | 0.0322 | 89.7 |  | 994 | 84.8 |  |  |  |  | 
CC(=O)O[C@@]12CO[C@@H]1C[C@H](O)[C@@]1(C)C(=O)[C@H](O)C3=C(C)[C@@H](OC(=O)[C@H](O)[C@@H](NC(=O)OC(C)(C)C(F)(F)F)c4ccccc4)C[C@@](O)([C@@H](OC(=O)c4cccc(F)c4)[C@H]21)C3(C)C |  | 2.13 | 0.0547 | 0.149 | 7.62 | 0.191 | 3870 | 0.21 | 0.108 | 13.7 |  | 3940 | 21.3 |  |  |  |  | 
CC(=O)O[C@@]12CO[C@@H]1C[C@H](O)[C@@]1(C)C(=O)[C@H](O)C3=C(C)[C@@H](OC(=O)[C@H](O)[C@@H](NC(=O)OC(C)(C)CF)c4ccccc4)C[C@@](O)([C@@H](OC(=O)c4cccc(F)c4)[C@H]21)C3(C)C |  | 2.3 | 0.00111 | 0.205 | 6.8 | 2.97 | 2190 | 0.248 | 0.0669 | 22.7 |  | 2240 | 37.7 |  |  |  |  | 
CC(=O)O[C@@]12CO[C@@H]1C[C@H](O)[C@@]1(C)C(=O)[C@H](O)C3=C(C)[C@@H](OC(=O)[C@H](O)[C@@H](NC(=O)OC(C)(C)C(F)(F)F)c4ccccc4)C[C@@](O)([C@@H](OC(=O)c4ccccc4)[C@H]21)C3(C)C |  | 2.32 | 0.263 | 0.626 | 9.91 | 0.41 | 3860 | 0.0834 | 0.694 | 18.1 |  | 3960 | 21 |  |  |  |  | 
CC(=O)O[C@@]12CO[C@@H]1C[C@H](O)[C@@]1(C)C(=O)[C@H](O)C3=C(C)[C@@H](OC(=O)[C@H](O)[C@@H](NC(=O)OC(C)(C)C(F)F)c4ccccc4)C[C@@](O)([C@@H](OC(=O)c4ccccc4)[C@H]21)C3(C)C |  | 2.76 | 0.176 | 0.369 | 7.69 | 0.554 | 2860 | 0.282 | 0.332 | 20.2 |  | 2930 | 29.8 |  |  |  |  | 
CC(=O)O[C@@]12CO[C@@H]1C[C@H](O)[C@@]1(C)C(=O)[C@H](O)C3=C(C)[C@@H](OC(=O)[C@H](O)[C@@H](NC(=O)OC(C)(C)C(F)F)c4ccccc4)C[C@@](O)([C@@H](OC(=O)c4cccc(F)c4)[C@H]21)C3(C)C |  | 2.4 | 0.183 | 0.182 | 10.2 | 0.584 | 1930 |  | 0.161 | 36.2 |  | 1990 | 42.5 |  |  |  |  | 
CC(=O)O[C@@]12CO[C@@H]1C[C@H](O)[C@@]1(C)C(=O)[C@H](O)C3=C(C)[C@@H](OC(=O)[C@H](O)[C@@H](NC(=O)OC(C)(C)C)c4ccccc4)C[C@@](O)([C@@H](OC(=O)c4ccccc4)[C@H]21)C3(C)C.O.O.O [DOCETAXEL] |  | 3.34 | 0.0115 | 0.234 | 7.37 | 0.114 | 646 | 0.454 | 0.132 | 78.8 |  | 667 | 125 |  |  |  |  | 
